Data as given in publication PMC3145007 (Journal of the American Chemical Society, 2011).
“Also recorded” adds a separate entry of the source.

Key:
[1] = in vivo distribution of PREPL inhibitor to brain by LC-MS/MS; conditions: mouse, 1 mg/kg intraperitoneal, 30 minutes, brain extract, MRM
PREPL [2] = biological target: T1, PREPL (Mus musculus, UniProt Q8C167); test: in situ ABPP assay in PREPL-transfected Neuro2A cells; type: cell-based; conditions: 50 μM inhibitor in media
Outline: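 Neuro2A cells plated at 1.5 × 10^6 per well and transfected next day with mouse PREPL plasmid by lipofection. Two days later, medium replaced with medium containing test compound for 1.5 h. Cell-permeable FP-alkyne then added (10 μM final) for 1 h. Cells PBS-washed, scraped, lysed by 7 freeze-thaw cycles and spun at 20,000 x g. Lysate at 4 mg/ml clicked with rhodamine-azide/TCEP/ligand/CuSO4 for 1 h, then resolved by SDS-PAGE.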

PREPL [3] = biological target: T1, PREPL; test: MUGB; type: biochemical
PREPL [4] = biological target: T1, PREPL; test: competitive gel-based ABPP in PREPL-spiked mouse brain proteome; type: biochemical; conditions: 50 μM inhibitor, brain proteome 1 mg/mL spiked with 40 nM PREPL, FP-Rh
Outline: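 Brain proteome diluted to 1 mg/mL in PBS pH 7.4 and spiked with recombinant His-tagged mouse PREPL (E. coli-expressed, Ni-IMAC purified), with Pluronic at 0.01% final. Test compound or DMSO preincubated 30 min at room temperature. FP-Rh at 0.5 μM final for 15 min, then SDS-loading-buffer quench. Samples run on 10% SDS-PAGE, scanned in-gel for fluorescence, and PREPL bands quantified for labeling extent.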

PREPL [5] = biological target: T1, PREPL; test: gel-based ABPP IC50 determination with recombinant PREPL and FP-Rh; type: biochemical
PEP = PEP (Mus musculus, UniProt Q9QUR6); test: PEP selectivity assay; type: biochemical; conditions: 20 μM inhibitor; >20% reduction in PEP activity = cross-reactive
Sequence of PEP (Q9QUR6 whole entry): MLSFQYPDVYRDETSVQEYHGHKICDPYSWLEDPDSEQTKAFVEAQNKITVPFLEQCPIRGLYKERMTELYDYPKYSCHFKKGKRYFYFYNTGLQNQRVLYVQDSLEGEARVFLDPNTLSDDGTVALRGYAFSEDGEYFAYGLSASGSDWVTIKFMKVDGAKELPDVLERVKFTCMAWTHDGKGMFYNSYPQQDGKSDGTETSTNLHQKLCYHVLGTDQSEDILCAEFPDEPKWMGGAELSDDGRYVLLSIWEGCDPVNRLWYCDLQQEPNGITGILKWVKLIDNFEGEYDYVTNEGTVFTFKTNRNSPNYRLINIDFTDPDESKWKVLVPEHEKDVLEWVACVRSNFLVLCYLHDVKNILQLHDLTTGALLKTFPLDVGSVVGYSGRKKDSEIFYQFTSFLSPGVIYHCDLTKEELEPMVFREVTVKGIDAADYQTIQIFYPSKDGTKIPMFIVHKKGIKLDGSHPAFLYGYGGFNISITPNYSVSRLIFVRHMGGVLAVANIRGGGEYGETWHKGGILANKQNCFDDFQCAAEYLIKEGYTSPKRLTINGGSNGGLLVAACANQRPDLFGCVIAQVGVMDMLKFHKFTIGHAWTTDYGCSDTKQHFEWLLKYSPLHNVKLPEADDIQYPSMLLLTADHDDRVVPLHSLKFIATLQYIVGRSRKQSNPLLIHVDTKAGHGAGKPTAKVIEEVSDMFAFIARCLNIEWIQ

T1 sequence (Q8C167 88-725): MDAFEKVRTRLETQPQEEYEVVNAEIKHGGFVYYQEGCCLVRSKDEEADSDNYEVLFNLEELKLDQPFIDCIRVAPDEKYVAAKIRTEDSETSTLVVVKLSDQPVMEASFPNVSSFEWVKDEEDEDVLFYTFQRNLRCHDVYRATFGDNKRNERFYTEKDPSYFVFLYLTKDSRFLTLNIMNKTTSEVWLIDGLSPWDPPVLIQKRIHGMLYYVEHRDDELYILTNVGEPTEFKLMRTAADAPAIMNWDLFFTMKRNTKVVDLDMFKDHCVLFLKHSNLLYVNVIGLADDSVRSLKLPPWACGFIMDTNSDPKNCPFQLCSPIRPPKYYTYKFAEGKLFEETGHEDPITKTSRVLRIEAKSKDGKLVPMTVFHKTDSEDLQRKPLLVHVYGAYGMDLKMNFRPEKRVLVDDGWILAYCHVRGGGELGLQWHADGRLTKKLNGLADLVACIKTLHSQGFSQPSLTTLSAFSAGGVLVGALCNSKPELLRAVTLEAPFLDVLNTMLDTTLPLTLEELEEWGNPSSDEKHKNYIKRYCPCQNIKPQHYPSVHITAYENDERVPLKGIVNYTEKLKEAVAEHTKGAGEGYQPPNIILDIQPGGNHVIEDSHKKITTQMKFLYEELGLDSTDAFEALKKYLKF

With CC(C)Cc1[nH]c(=O)c(C#N)c2c1CCC2 [compound 8, 1-isobutyl-3-oxo-3,5,6,7-tetrahydro-2H-cyclopenta[c]pyridine-4-carbonitrile] the “presence in brain / crossing of blood-brain barrier” value [1] was “strong signal; also recorded: able to cross the blood-brain barrier”, the “inhibition of PREPL in cells (in situ)” value (PREPL [2]) was “able to cross the cell membrane and inhibit PREPL intracellularly; also recorded: lighter band on the gel” and the “inhibition of MUGB breakdown by PREPL” value (PREPL [3]) was “inhibited breakdown of MUGB by PREPL”. For the same molecule, the “inhibition of PREPL in complex (brain) proteome” value (PREPL [4]) was “able to inhibit PREPL in a complex proteome; also recorded: most potent carbonitrile inhibitor in the brain proteome ABPP assay; also recorded: selectively inhibit PREPL in brain proteomes”, the IC50 (PREPL [5]) was 3 to 12 µM and the “crossreactivity against PEP” value (PEP) was “non-crossreactive”.
